# From publication PMC4467241 (Clinical Pharmacology in Drug Development, 2014)
# Where two headings read alike, the source gives them in different places. Marks after values point to notes of the source that are not given here.
# What was measured:
# [1] = assay type: in vivo, human; conditions: for CL/F / AUC(0-t) / AUC(0-inf) / Cmax / half-life / tmax: plasma; for AUC(0-t) / AUC(0-inf) / Cmax / half-life / tmax: human, po; for AUC(0-t): AUC0–t; for AUC(0-inf): AUC0–∞
# Outline: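 Heparinised plasma was taken predose and at 0.5–48 h, spun within 30 min and stored at −70 °C. Parent and metabolite were measured by SPE LC–MS/MS; noncompartmental AUC, with ANOVA on log values giving geometric-mean ratio and 90% CI.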
# [2] = cited from earlier work
# [3] = 10 mg, MTX 10 mg oral alone (Day 1), N = 1
# [4] = 12.5 mg, MTX 12.5 mg oral alone (Day 1), N = 1
# [5] = 17.5 mg, MTX 17.5 mg oral alone (Day 1), N = 1
# [6] = MTX 12.5 mg oral + Apremilast 30 mg Q12H (Day 8), N = 1
# [7] = MTX 17.5 mg oral + Apremilast 30 mg Q12H (Day 8), N = 1
# [8] = methotrexate in plasma, ANOVA, N = 15
# [9] = methotrexate in plasma, all dose groups, N = 15, acceptance range 80–125%
smiles,measurement,setting,value
"CN(Cc1cnc2nc(N)nc(N)c2n1)c1ccc(C(=O)N[C@@H](CCC(=O)O)C(=O)O)cc1 [MTX, methotrexate, reference compound]",CL/F,"[1]; MTX 10 mg oral alone (Day 1), N = 1",120 mL/min
same,CL/F,"[1]; MTX 12.5 mg oral alone (Day 1), N = 1",88 mL/min
same,CL/F,"[1]; MTX 17.5 mg oral alone (Day 1), N = 1",129 mL/min
same,CL/F,"[1]; MTX 20 mg oral alone (Day 1), N = 6, arithmetic mean (SD)",122 (33.7) mL/min
same,AUC(0-t),[1]; [3],1390 ng·h/mL
same,AUC(0-inf),[1]; [3],1380 ng·h/mL
same,Cmax,[1]; [3],323 ng/mL
same,half-life,"[1]; 10 mg, t1/2, MTX 10 mg oral alone (Day 1), N = 1",3.5 h
same,tmax,[1]; [3],1.45 h
same,AUC(0-t),[1]; [4],2360 ng·h/mL
same,Cmax,[1]; [4],528 ng/mL
same,half-life,"[1]; 12.5 mg, t1/2, MTX 12.5 mg oral alone (Day 1), N = 1",3.6 h
same,tmax,[1]; [4],1 h
same,AUC(0-t),[1]; [5],2250 ng·h/mL
same,Cmax,[1]; [5],646 ng/mL
same,half-life,"[1]; 17.5 mg, t1/2, MTX 17.5 mg oral alone (Day 1), N = 1",5.6 h
same,tmax,[1]; [5],1 h
same,AUC(0-t),[1]; [6],3020 ng·h/mL
same,AUC(0-t),[1]; [7],2270 ng·h/mL
same,AUC(0-inf),[1]; [6],3010 ng·h/mL
same,Cmax,[1]; [6],669 ng/mL
same,Cmax,[1]; [7],565 ng/mL
same,half-life,"[1]; t1/2, MTX 12.5 mg oral + Apremilast 30 mg Q12H (Day 8), N = 1",3.2 h
same,tmax,[1]; [6],2.07 h
same,tmax,[1]; [7],1 h
same,Intra-subject CV% of AUC0–∞,"[1]; methotrexate in plasma, ANOVA, N = 14",11.19%
same,Intra-subject CV% of AUC0–t,[1]; [8],10.57%
same,Intra-subject CV% of Cmax,[1]; [8],11.07%
same,AUC0–∞ ratio of geometric means (“methotrexate + apremilast”/“methotrexate”),"[1]; methotrexate in plasma, all dose groups, N = 14, acceptance range 80–125%",100.39
same,tmax median difference (“MTX + Apremilast” − “MTX”),"[1]; methotrexate in plasma, all dose groups, N = 15, Hodges–Lehmann",0.235 ^d hr
same,AUC0–t ratio of geometric means (“methotrexate + apremilast”/“methotrexate”),[1]; [9],99.90
same,Cmax ratio of geometric means (“methotrexate + apremilast”/“methotrexate”),[1]; [9],99.49
same,"90% CI for Cmax, AUC0–t and AUC0–∞ versus FDA acceptance range of 80–125%",[1]; methotrexate with versus without apremilast,within the acceptance range for equivalency
same,Fraction metabolized to 7-hydroxy methotrexate,[2],~10%
